Screens deposited in PubChem BioAssay by several laboratories.
A selection: hits, their analogues and other compounds. The true share with any hit is near 3.4%.
HTR2A ag = agonists of mouse serotonin 5-HT2A receptor (HTR2A); CHO-K1 mHTR2A beta-arrestin complementation, luminescence; percent of 30 µM serotonin response; activation, % at 7.6 µM; 0.66% of 360,000 active; AID 624169;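 active = activation above a run cutoff, the mean activation of all tested compounds plus 3 SD, cut at about 14% in these data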
Target sequence (P35363 whole entry, looked up): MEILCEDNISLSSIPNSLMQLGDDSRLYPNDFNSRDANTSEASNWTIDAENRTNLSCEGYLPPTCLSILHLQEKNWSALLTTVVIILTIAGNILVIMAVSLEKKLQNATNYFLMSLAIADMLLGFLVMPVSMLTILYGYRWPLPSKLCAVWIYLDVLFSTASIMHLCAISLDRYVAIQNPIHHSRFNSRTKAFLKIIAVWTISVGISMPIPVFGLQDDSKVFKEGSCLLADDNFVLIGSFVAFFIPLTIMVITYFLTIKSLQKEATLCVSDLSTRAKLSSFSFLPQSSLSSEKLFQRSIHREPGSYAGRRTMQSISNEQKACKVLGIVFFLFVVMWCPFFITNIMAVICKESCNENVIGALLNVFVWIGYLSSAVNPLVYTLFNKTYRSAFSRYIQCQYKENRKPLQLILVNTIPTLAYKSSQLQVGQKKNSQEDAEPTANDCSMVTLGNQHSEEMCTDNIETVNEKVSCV
ANO1 activ = activators or potentiators of mouse TMEM16A chloride channel; Q8BHY3; HEK293 TMEM16A/YFP-H148Q/I152L, iodide quench fluorescence; stronger effect = lower value; B-score at 10 µM; 0.3% of 340,000 active; AID 623877;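 active = fluorescence-ratio B-score plate-corrected deviation score at least 3 library SD below zero, with starting fluorescence score within 5 deviations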;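 also: channel opened by trigger with iodide after compound preincubation; score built on the fluorescence ratio of max minus min over baseline; more negative score means more quench and so TMEM16A activation or potentiation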
beta cell repl = inducers of beta-cell replication in MIN6 cells; MIN6 cells proliferation, ATPlite luminescence, 48 h; cells starved in 0.2% serum; 100% = growth in 10% serum; proliferation, % at 10 µM; 0.29% of 330,000 active;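 active = compounds whose signal lies at least 3.5 SD above the mean of all wells on their plate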
ANO1 block = blocks the mouse calcium-activated chloride channel TMEM16A; normalized B-score (activity score, 25-100; higher = stronger inhibition) at 10 µM; AID 588511; HEK293 TMEM16A/YFP iodide influx fluorescence, ionomycin; 1.2% of 310,000 active;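 active = ratio plate-corrected score three or more library SD toward inhibition, starting fluorescence score within five deviations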;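 also: score derived from kinetic fluorescence span divided by baseline fluorescence per well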
MC4R ag barr = human MC4R agonism via beta-arrestin. P32245. U2OS MC4R beta-arrestin complementation, luminescence; percent of melanotan II response, DMSO zero. activation, % at 8.9 µM. 0.98% of 360,000 active;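 active = activation above a per-plate cutoff, the mean activation of sample wells on that plate plus 3 SD, cut at about 8% in these data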
MC4R antag cAMP = antagonists of human melanocortin 4 receptor (MC4R); MC4R-expressing cells, MTII-stimulated cAMP, LANCE TR-FRET; inhibition, % at 6.5 µM; 0.48% of 360,000 active; AID 540295;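 active = inhibition above its plate's cutoff, the mean of tested wells on that plate plus 3 SD, cut at about 29% in these data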
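Assay system: U2OS cells stably expressing human melanocortin 4 receptor (MC4R) / Dosing: 6.5 µM / Timing: compound 30 min, challenge 1 h, detection 1 h / Measured by: Eu-cAMP/anti-cAMP TR-FRET, emission 671 nm / Replicates: singlicate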
TMEM16A reconf = reconfirmed blocker of mouse TMEM16A calcium-activated chloride channel | shares compounds with ANO1 block | HEK293 TMEM16A/YFP-H148Q, iodide quench fluorescence; ionomycin added to raise cell calcium | inhibition, % at 10 µM | 39% of 2,300 active | AID 652189;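 active = mean duplicate percent inhibition, scaled so buffer wells are 0 and the reference blocker 100, over three buffer SD above buffer mean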
TMEM16A Ca cntr = calcium mobilization counter-screen hit for TMEM16A inhibitor series; TMEM16A/YFP HEK293, Fluo4 calcium mobilization; shares compounds with ANO1 block; 2% of 2,300 active; calcium response (% of ionomycin), % at 10 µM;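 active = duplicate-averaged calcium signal over 20% of the ionomycin maximum, relative to buffer baseline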;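 also: each well's signal is peak minus trough fluorescence divided by its pre-addition baseline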
YFP-HEK293 quench = parental YFP-HEK293 iodide quench counter-screen activity; 2,300 tested, under 10 active; AID 652233; ionomycin; shares compounds with ANO1 block; YFP ratio F(max-min)/F0 at 10 µM;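 active = yellow fluorescent protein signal ratio exceeding the buffer control mean by over 5 SD of those controls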;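 also: ratio is mean of duplicate wells from kinetic YFP trace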
ClC-1 inh = blocks the rat ClC-1 voltage-dependent chloride channel. shares compounds with ANO1 block. CHO ClC-1-YFP, iodide influx fluorescence quench; iodide control reads 0, buffer control 100. ratio percent, % at 10 µM. 2,300 tested, under 10 active. AID 652236;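 active = duplicate-mean ratio percent above the mean of iodide-only control wells, which defines zero, plus 5 of their SD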;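 also: higher percent means stronger block of ClC-1 iodide influx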
Large screens that a line does not name were inactive (follow-up assays come after a bar, where shown).

COc1cc(CN(C)CC(=O)c2[nH]c(C)c(C(C)=O)c2C)ccc1OC(F)F	ANO1 block 25 | TMEM16A reconf 17.0% | TMEM16A Ca cntr inactive | YFP-HEK293 quench inactive | ClC-1 inh inactive
Cc1ccsc1C(=O)OCc1csc(-c2ccccc2)n1	ANO1 block 100 | TMEM16A reconf 16.5% | TMEM16A Ca cntr inactive | YFP-HEK293 quench inactive | ClC-1 inh inactive
COc1ccc(OCc2cc(C(=O)N3CCCC(O)C3)no2)c2ccccc12 (centres undefined)	none
CC(=O)c1sc(NC(=O)CCN2C(=O)c3ccccc3C2=O)nc1C	none
OCC[C@H]1C[C@@H](O)[C@H](O)[C@@]2(CCCO2)O1	none
COc1ccc(S(=O)(=O)N2CCOCC2)cc1N(C)S(=O)(=O)c1ccc(C)cc1	none
CSCC[C@H](NC(=O)OC(C)(C)C)C(=O)N1CCC(C(=O)NCC(=O)Nc2ccc(C)cc2)CC1	none | TMEM16A reconf inactive | TMEM16A Ca cntr inactive | YFP-HEK293 quench inactive | ClC-1 inh inactive
Cc1ccc(-n2c(SCc3ccc([N+](=O)[O-])cc3)nc3ccccc3c2=O)cc1	ANO1 block 25 | TMEM16A reconf inactive | TMEM16A Ca cntr inactive | YFP-HEK293 quench inactive | ClC-1 inh inactive
COc1ccc(CC2(CO)CCN(CC3=Cc4cc(Cl)ccc4OC3)CC2)cc1	ANO1 block 25 | TMEM16A reconf 16.5% | TMEM16A Ca cntr inactive | YFP-HEK293 quench inactive | ClC-1 inh inactive
COc1ccc(N2C(=NC(=O)c3ccc(Br)cc3)SC3CS(=O)(=O)CC32)cc1 (centres undefined)	none (no result: ANO1 block)
Cc1nnc(SCc2cccc(Oc3ccccc3)c2)n1N	ANO1 block 25 | TMEM16A reconf inactive | TMEM16A Ca cntr inactive | YFP-HEK293 quench inactive | ClC-1 inh inactive
O=C(COc1ccc(Cl)cc1)Nc1ccccc1C(=O)NCc1ccco1	none
Cc1nc2ccc(N=NC3=C(O)CCCC3=O)cc2s1	none | TMEM16A reconf inactive | TMEM16A Ca cntr inactive | YFP-HEK293 quench inactive | ClC-1 inh inactive
CCN1CCN(CCCNC(=O)c2ccc(/C=C3/Sc4ccccc4N(Cc4ccccc4F)C3=O)cc2)CC1	none | TMEM16A reconf 25.0% | TMEM16A Ca cntr inactive | YFP-HEK293 quench inactive | ClC-1 inh inactive
CC(C)(C)c1csc(NC(=O)Cc2ccc(S(=O)(=O)N3CCOCC3)s2)n1	ANO1 block 100 | TMEM16A reconf 23.5% | TMEM16A Ca cntr inactive | YFP-HEK293 quench inactive | ClC-1 inh inactive
Cc1ccc(OCCSc2ncnc3nc[nH]c23)cc1	ANO1 block 25 | TMEM16A reconf inactive | TMEM16A Ca cntr inactive | YFP-HEK293 quench inactive | ClC-1 inh inactive
COc1ccc(CNC(=S)Nc2ccc(Br)cc2)cc1	none
CCOC(=O)CC1CCCCN1C(=O)c1cc(COc2cccc3cnccc23)on1 (centres undefined)	ANO1 block 25 | TMEM16A reconf 46% | TMEM16A Ca cntr inactive | YFP-HEK293 quench inactive | ClC-1 inh inactive
CCOc1ccc(NC(=O)COC(=O)CC2CC3CCC2C3)cc1 (centres undefined)	none (no result: ANO1 block)
Cc1cc(Oc2ccc3ccccc3c2)nc(SCC(=O)c2ccccc2)n1	none
CC(C)(C)NC(=O)Cn1nc(C(F)(F)F)c2c1CCCC2	none
